Measurements as given in ChEMBL document CHEMBL3102740, “Antcamphins A-L, ergostanoids from Antrodia camphorata” (J Nat Prod, 2014).

Legend:
A549 = test: Cytotoxicity against human A549 cells after 48 hrs by SRB assay; type: functional, cell-based; details: A549, 48 h
How it was run: (§1)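 Cells exposed to each compound for 48 h; growth measured by sulforhodamine B staining. Compounds dissolved in DMSO, then diluted into growth medium. Cisplatin served as positive control. IC50 values derived from the SRB read-out.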

MDA-MB-231 = test: Cytotoxicity against human MDA-MB-231 cells after 48 hrs by SRB assay; type: functional, cell-based; details: MDA-MB-231, 48 h; how it was run: as §1
Hs68 = test: Cytotoxicity against human HS68 cells at 25 to 200 uM after 48 hrs by SRB assay; type: cell-based; details: hs68, 48 h; how it was run: as §1

Q: With `CC(=O)CC[C@@H](C)[C@H]1CC[C@H]2C3=C(C(=O)C[C@]12C)[C@@]1(C)CCC(=O)[C@@H](C)[C@@H]1CC3=O` as the compound, how does the IC50 (A549) read?
A: 65.9 µM

Q: And the IC50 (MDA-MB-231)?
A: 45.5 µM

Q: And the Activity (Hs68)?
A: Non-toxic

Q: `C=C(CC[C@@H](C)[C@H]1CC[C@H]2C3=C(C(=O)C[C@]12C)[C@@]1(C)CCC(=O)[C@@H](C)[C@@H]1CC3=O)[C@@H](C)C(=O)O` was tested. Which IC50 (A549) did it give?
A: 41.4 µM

Q: And the IC50 (MDA-MB-231)?
A: 33.4 µM

Q: What about the Activity (Hs68) of the same compound?
A: Non-toxic

Q: With `C=C(CC[C@@H](C)[C@H]1CC[C@H]2C3=C(C(=O)[C@H](O)[C@]12C)[C@@]1(C)CCC(=O)[C@@H](C)[C@@H]1CC3=O)[C@@H](C)C(=O)O` as the compound, how does the Activity (Hs68) read?
A: Non-toxic

Q: How did the Activity (Hs68) turn out when `C=C(CC[C@@H](C)[C@H]1CC[C@H]2C3=C(C(=O)C[C@]12C)[C@@]1(C)CC[C@H](O)[C@@H](C)[C@@H]1C[C@@H]3O)[C@H](C)C(=O)O` was run?
A: Non-toxic

Q: How did the IC50 (A549) turn out when `C=C(CC[C@@H](C)[C@H]1CC[C@H]2C3=C(C(=O)C[C@]12C)[C@@]1(C)CCC(=O)[C@@H](C)[C@@H]1CC3=O)[C@H](C)C(=O)O` [ANTCIN B] was run?
A: 57.4 µM

Q: What about the IC50 (MDA-MB-231) of the same compound?
A: 44 µM

Q: What about the Activity (Hs68) of the same compound?
A: Non-toxic

Q: How did the IC50 (A549) turn out when `C=C(CC[C@@H](C)[C@H]1CC[C@H]2C3=C(C(=O)C[C@]12C)[C@@]1(C)CCC(=O)[C@@H](C)[C@@H]1C[C@@H]3O)[C@@H](C)C(=O)O` was run?
A: 33.1 µM

Q: What about the IC50 (MDA-MB-231) of the same compound?
A: 25.1 µM

Q: And the Activity (Hs68)?
A: Non-toxic

Q: How did the Activity (Hs68) turn out when `C=C(CC[C@@H](C(=O)O)[C@H]1C[C@H](O)[C@@]2(C)C3=C(CC[C@]12C)[C@@]1(C)CC[C@H](O)C(C)(C)[C@@H]1CC3)C(C)C` [SULFURENIC ACID] was run?
A: Non-toxic

Q: With `C[C@@H]1[C@H](O)CC[C@]2(C)C3=C(C(=O)C[C@@H]12)[C@@H]1CC[C@H]([C@H](C)CCO)[C@@]1(C)[C@@H](O)C3=O` as the compound, how does the Activity (Hs68) read?
A: Non-toxic

Q: With `C=C(CC[C@@H](C)[C@H]1CC[C@H]2C3=C(C(=O)C[C@]12C)[C@@]1(C)CCC(=O)[C@](C)(O)[C@@H]1C[C@@H]3O)[C@H](C)C(=O)OC` as the compound, how does the IC50 (A549) read?
A: 73.2 µM

Q: What about the IC50 (MDA-MB-231) of the same compound?
A: 76.8 µM

Q: And the Activity (Hs68)?
A: Non-toxic

Q: What does the source list for `C=C(CC[C@@H](C)[C@H]1CC[C@H]2C3=C(C(=O)C[C@]12C)[C@@]1(C)CCC(=O)[C@@H](C)[C@@H]1CC3)C(C)C(=O)O` (some centres not stated) [ANTCIN A]?
A: IC50 (A549): 39.4 µM; IC50 (MDA-MB-231): 29.6 µM; Activity (Hs68): Non-toxic

Q: `C=C(CC[C@@H](C)[C@H]1CC[C@H]2C3=C(C(=O)C[C@]12C)[C@@]1(C)CC[C@@H](O)[C@](C)(O)[C@@H]1C[C@@H]3O)[C@@H](C)C(=O)O` was tested. Which Activity (Hs68) did it give?
A: Non-toxic

Q: With `C=C(CC[C@@H](C)[C@H]1CC[C@H]2C3=C(C(=O)[C@H](O)[C@]12C)[C@@]1(C)CC[C@@H](O)[C@@H](C)[C@@H]1CC3=O)[C@@H](C)C(=O)O` as the compound, how does the IC50 (A549) read?
A: 22 µM

Q: And the IC50 (MDA-MB-231)?
A: 23.7 µM

Q: And the Activity (Hs68)?
A: Non-toxic

Q: How did the IC50 (A549) turn out when `C=C(CC[C@@H](C)[C@H]1CC[C@H]2C3=C(C(=O)C[C@]12C)[C@@]1(C)CCC(=O)[C@](C)(O)[C@@H]1C[C@@H]3O)[C@@H](C)C(=O)O` was run?
A: 66.3 µM

Q: And the IC50 (MDA-MB-231)?
A: 67.2 µM

Q: And the Activity (Hs68)?
A: Non-toxic

Q: How did the IC50 (A549) turn out when `C=C(CC[C@@H](C)[C@H]1CC[C@H]2C3=C(C(=O)C[C@]12C)[C@@]1(C)CCC(=O)[C@@H](C)[C@@H]1C[C@@H]3O)[C@H](C)C(=O)O` was run?
A: 76.2 µM

Q: And the IC50 (MDA-MB-231)?
A: 74.2 µM

Q: What about the Activity (Hs68) of the same compound?
A: Non-toxic

Q: `C=C(CC[C@@H](C)[C@H]1CC[C@H]2C3=C(C(=O)C[C@]12C)[C@@]1(C)CCC(=O)[C@](C)(O)[C@@H]1C[C@@H]3O)[C@H](C)C(=O)O` was tested. Which IC50 (A549) did it give?
A: 80.2 µM

Q: What about the IC50 (MDA-MB-231) of the same compound?
A: 58.6 µM

Q: What about the Activity (Hs68) of the same compound?
A: Non-toxic

Q: How did the Activity (Hs68) turn out when `C=C(CC[C@@H](C(=O)O)[C@H]1CC[C@@]2(C)C3=C(CC[C@]12C)[C@@]1(C)CC[C@H](O)C(C)(C)[C@@H]1CC3)C(C)C` [EBURICOIC ACID] was run?
A: Non-toxic

Q: Which IC50 (A549) does the source give for `C=C(CC[C@@H](C)[C@H]1CC[C@H]2C3=C(C(=O)[C@H](O)[C@]12C)[C@@]1(C)CC[C@@H](O)[C@@H](C)[C@@H]1CC3=O)[C@H](C)C(=O)O` here?
A: 32.8 µM

Q: And the IC50 (MDA-MB-231)?
A: 38.6 µM

Q: What about the Activity (Hs68) of the same compound?
A: Non-toxic

Q: Which IC50 (A549) does the source give for `C=C(CC[C@@H](C)[C@H]1CC[C@H]2C3=C(C(=O)[C@H](O)[C@]12C)[C@@]1(C)CC[C@@H](O)[C@@H](C)[C@@H]1C[C@@H]3O)C(C)C(=O)O` (some centres not stated) [CAMPHORATIN A] here?
A: 92.1 µM

Q: What about the IC50 (MDA-MB-231) of the same compound?
A: 93.5 µM

Q: And the Activity (Hs68)?
A: Non-toxic

Q: How did the IC50 (A549) turn out when `C=C(CC[C@@H](C)[C@H]1CC[C@H]2C3=C(C(=O)C[C@]12C)[C@@]1(C)CC[C@@H](O)[C@](C)(O)[C@@H]1CC3=O)C(C)C(=O)O` (some centres not stated) [CAMPHORATIN C] was run?
A: 48.8 µM

Q: What about the IC50 (MDA-MB-231) of the same compound?
A: 62.8 µM

Q: And the Activity (Hs68)?
A: Non-toxic

Q: For `C=C(CC[C@@H](C(=O)O)[C@H]1CC[C@@]2(C)C3=CC[C@H]4C(C)(C)[C@@H](O)CC[C@]4(C)C3=CC[C@]12C)C(C)C` [DEHYDROEBURICOIC ACID], which Activity (Hs68) is on record?
A: Non-toxic

Q: `C=C(CC[C@@H](C)[C@H]1CC=C2C3=C(C(=O)C[C@@]21C)[C@@]1(C)CCC(=O)[C@@H](C)[C@@H]1C[C@@H]3O)C(C)C(=O)O` (some centres not stated) was tested. Which IC50 (A549) did it give?
A: 40.6 µM

Q: What about the IC50 (MDA-MB-231) of the same compound?
A: 31.6 µM

Q: What about the Activity (Hs68) of the same compound?
A: Non-toxic

Q: Which Activity (Hs68) does the source give for `C=C(CC[C@@H](C)[C@H]1CC[C@H]2C3=C(C(=O)C[C@]12C)[C@@]1(C)CC[C@H](O)[C@@H](C)[C@@H]1C[C@@H]3O)[C@@H](C)C(=O)O` here?
A: Non-toxic

Q: With `C=C(CC[C@@H](C(=O)O)[C@H]1C[C@H](O)[C@@]2(C)C3=CC[C@H]4C(C)(C)[C@@H](O)CC[C@]4(C)C3=CC[C@]12C)C(C)C` as the compound, how does the Activity (Hs68) read?
A: Non-toxic

Q: `C/C(C=O)=C(/C)CC[C@@H](C)[C@H]1CC[C@H]2C3=C(C(=O)C[C@]12C)[C@@]1(C)CCC(=O)[C@@H](C)[C@@H]1CC3` was tested. Which Activity (Hs68) did it give?
A: Non-toxic

Q: How did the Activity (Hs68) turn out when `C=C(CC[C@@H](C(=O)O)[C@H]1C[C@H](O)[C@@]2(C)C3=CC[C@H]4C(C)(C)C(=O)CC[C@]4(C)C3=CC[C@]12C)C(C)C` was run?
A: Non-toxic

Q: How did the Activity (Hs68) turn out when `C=C(CC[C@@H](C(=O)O)[C@H]1C[C@H](OC(C)=O)[C@@]2(C)C3=CC[C@H]4C(C)(C)[C@@H](O)CC[C@]4(C)C3=CC[C@]12C)C(C)C` was run?
A: Non-toxic

Q: What does the source list for `C=C(CC[C@@H](C)[C@H]1CC[C@H]2C3=C(C(=O)[C@H](O)[C@]12C)[C@@]1(C)CCC(=O)[C@@H](C)[C@@H]1CC3=O)[C@H](C)C(=O)O`?
A: IC50 (A549): 84.4 µM; IC50 (MDA-MB-231): 71.3 µM; Activity (Hs68): Non-toxic

Q: `C/C(C=O)=C(\C)CC[C@@H](C)[C@H]1CC[C@H]2C3=C(C(=O)C[C@]12C)[C@@]1(C)CCC(=O)[C@@H](C)[C@@H]1CC3` was tested. Which Activity (Hs68) did it give?
A: Non-toxic

Q: For `C=C(CC[C@@H](C)[C@H]1CC[C@H]2C3=C(C(=O)C[C@]12C)[C@@]1(C)CC[C@@H](O)[C@](C)(O)[C@@H]1C[C@@H]3O)[C@H](C)C(=O)O`, which Activity (Hs68) is on record?
A: Non-toxic

Q: Which IC50 (A549) does the source give for `C=C(CC[C@@H](C)[C@H]1CC[C@H]2C3=C(C(=O)C[C@]12C)[C@@]1(C)CCC(=O)[C@](C)(O)[C@@H]1C[C@@H]3O)[C@@H](C)C(=O)OC` here?
A: 93.2 µM

Q: What about the IC50 (MDA-MB-231) of the same compound?
A: 71.5 µM

Q: What about the Activity (Hs68) of the same compound?
A: Non-toxic
